Published values collected from several papers.
Lines come from different studies, so protocols differ.
Target: cAMP-dependent protein kinase catalytic subunit alpha (PRKACA, Homo sapiens, UniProt P17612)

| SMILES | observed | action | method | tested at | measurement | value |
| --- | --- | --- | --- | --- | --- | --- |
| CSc1nc(C)c(-c2ccnc(Nc3ccc(N4CCOCC4)cc3)c2)[nH]1 | enzyme activity | inhibitor | – | 10 µM | inhibition | 5% |
| Cc1ccc(C(=O)Nc2ccc(CN3CCN(C)CC3)c(C(F)(F)F)c2)cc1C#Cc1cnc2cccnn12 | enzyme activity | inhibitor | – | 23.5 nM | remaining activity | 53% |
| CNCc1ccccc1-c1csc([C@@H](C)Nc2nc(C)nc3cc(OC)c(OC)cc23)c1 | cell-free assay | – | competition with immobilised ligand | 1 µM | remaining binding | 100% |
| COc1cc2ncnc(Nc3ccc(Oc4ccccc4)cc3C)c2cc1OC | enzyme activity | inhibitor | – | 1 µM | inhibition | 3% |
| CCCOc1ccc([C@H]2[C@H](C(=O)O)[C@@H](c3ccc4c(c3)OCO4)CN2CC(=O)Nc2c(CC)cccc2CC)cc1 | cell-free assay | – | competition with immobilised ligand | 1 µM | remaining binding | 100% |
| CC(C)(O)[C@H]1CC[C@H](Nc2ccc3ncc(-c4cccc(C(F)(F)F)c4)n3n2)CC1 | enzyme activity | inhibitor | – | 1 µM | remaining activity | 99.4% |
| CC1(C)NC(=O)c2[nH]c3c(Cl)c(Cl)ccc3c2C1C#N (stereo not drawn) | thermal stability | – | DSF | 10 µM | ΔTm | 1 °C |
| CN(c1ncccc1CNc1nc(Nc2ccc3c(c2)CC(=O)N3)ncc1C(F)(F)F)S(C)(=O)=O | enzyme activity | inhibitor | – | 1 µM | inhibition | 78.4% |
| Cn1c2c(Cl)c(Cl)ccc2c2cc(N)[nH]c(=O)c21 | thermal stability | – | DSF | 10 µM | ΔTm | 0.1 °C |
| CC(C)(C)C(=O)c1sc(NC2CCCCC2)nc1N | enzyme activity | inhibitor | – | 10 µM | remaining activity | 106% |
| CCN(CC)CCNC(=O)c1c(C)[nH]c(/C=C2\C(=O)Nc3ccc(F)cc32)c1C | enzyme activity | inhibitor | – | 0.3 µM | inhibition | 11% |
| COc1ccnn2ncc(-c3ccnc(N(C)C)n3)c12 | cell-free assay | – | – | 1 µM | remaining signal | 100% |
| CC(C)c1ccc(NC(=O)c2cccs2)c(-c2nc3ccccc3[nH]c2=O)c1 | enzyme activity | inhibitor | – | 1 µM | activity vs control | 108% |
| FC(F)(F)Oc1cccc(-c2cnc3ccc(-c4ccncc4)nn23)c1 | enzyme activity | inhibitor | radiometric | 1 µM | activity vs control | 95% |
| Cc1cnn2ncc(-c3ccnc(N(C)C)n3)c2c1 | cell-free assay | – | – | 1 µM | remaining signal | 100% |
| Cc1ccc(-n2nc(C(C)(C)C)cc2NC(=O)Nc2ccc(OCCN3CCOCC3)c3ccccc23)cc1 | enzyme activity | inhibitor | – | 10 µM | inhibition | 6% |
| O=C(NCCCC1CCCCC1)c1ccc(CNC(=O)c2cnn(-c3ccccc3)c2C(F)(F)F)cc1 | cell-free assay | – | competition with immobilised ligand | 0.1 µM | remaining binding | 100% |
| FC(F)c1nc2ccccc2n1-c1nc(N2CCOCC2)nc(N2CCOCC2)n1 | enzyme activity | inhibitor | – | 10 µM | remaining activity | 76% |
| Cc1ccc(NC(=O)c2ccc(CN3CCN(C)CC3)cc2)cc1Nc1nccc(-c2cccnc2)n1 | enzyme activity | inhibitor | – | 0.5 µM | activity vs control | 95.4% |
| CN(C)c1ncnc(-c2ccc3nc(Nc4cc(CN5CCN(C(=O)CC(F)(F)F)CC5)ccn4)[nH]c3c2)c1Cl | cell-free assay | – | competition with immobilised ligand | 1 µM | remaining binding | 100% |
| COc1cc(Nc2cnc(C#N)c(O[C@H](C)CN(C)C)n2)ncc1-c1cnn(C)c1 | enzyme activity | inhibitor | radiometric | 10 µM | remaining activity | 78% |

| SMILES | observed | action | method | tested at | measurement | value |
| --- | --- | --- | --- | --- | --- | --- |
| O=C(Nc1cnn(-c2csc(C(=O)NC3COC3)c2)c1)Nc1c(F)cccc1Cl | enzyme activity | inhibitor | – | 5 µM | remaining activity | 108% |
| Cc1ccc(Nc2nccc(N(C)c3ccc4c(C)n(C)nc4c3)n2)cc1S(N)(=O)=O | enzyme activity | inhibitor | – | 0.3 µM | inhibition | 6% |
| CN(C)CCCn1cc(C2=C(c3c[nH]c4ccccc34)C(=O)NC2=O)c2ccccc21 | cell-free assay | – | – | 0.5 µM | remaining signal | 72% |
| Cc1ccc(C(=O)NCc2ccsc2)cc1C#Cc1cn(C(C)C)c2ncnc(N)c12 | enzyme activity | inhibitor | – | 1 µM | activity vs control | 103% |
| Cn1c2c(c3ccc(Cl)c(Cl)c31)C(C#N)C1(CCOCC1)NC2=O (stereo not drawn) | thermal stability | – | DSF | 10 µM | ΔTm | 0.1 °C |
| CC1=C(C#N)[C@@H](c2ccc3[nH]nc(C)c3c2)C(C#N)=C(c2ccc(Cl)cc2)N1 | cell-free assay | – | competition with immobilised ligand | 1 µM | remaining binding | 96.7% |
| Cn1c2c(c3ccc(Cl)c(Cl)c31)C(C#N)C(C)(C)NC2=O (stereo not drawn) | thermal stability | – | DSF | 10 µM | ΔTm | 0.4 °C |
| Cc1cc(NC(=O)c2cccc(S(F)(F)(F)(F)F)c2)cc(-n2ccn3nc(-c4cccnc4)cc23)c1 | cell-free assay | – | competition with immobilised ligand | 1 µM | remaining binding | 100% |
| Cn1c2c(c3ccc(Cl)c(Cl)c31)C(C#N)C1(CCCC1)NC2=O (stereo not drawn) | thermal stability | – | DSF | 10 µM | ΔTm | -0.6 °C |
| O=C(NS(=O)(=O)c1ccc(NCC2CCOCC2)c([N+](=O)[O-])c1)c1ccc(N2CCN(Cc3ccc(C(F)(F)F)cc3-c3ccc(Cl)cc3)CC2)cc1Oc1cnc2[nH]ccc2c1 | cell-free assay | – | competition with immobilised ligand | 1 µM | remaining binding | 76% |
| COc1cc(/C=C/C(=O)CC(=O)/C=C/c2ccc(O)c(OC)c2)ccc1O | enzyme activity | inhibitor | – | 1 µM | activity vs control | 94% |
| CN(C)C1CCN(CC#Cc2nn(C3CCCC3)c3nc(NCc4ccccc4)ncc23)C1 (stereo not drawn) | enzyme activity | inhibitor | FRET | 0.1 µM | inhibition | 3% |
| Nc1nc(Nc2ccccc2)sc1C(=O)c1c(F)cccc1F | enzyme activity | inhibitor | – | 10 µM | remaining activity | 90% |
| Cn1cnc(Br)c1C1=CN(c2ncnc3[nH]cnc23)CCS1 | enzyme activity | inhibitor | radiometric | 2 µM | inhibition | 90.2% |
| O=C1Nc2ccc(Cl)cc2C1=Cc1cc(Cl)c(O)c(Cl)c1 | cell-free assay | – | – | 0.5 µM | remaining signal | 101% |
| CS(=O)(=O)Nc1cccc(-c2csc(NC(=O)CSc3nc4nccnc4c(=O)n3CCc3ccccc3)n2)c1 | enzyme activity | inhibitor | – | 10 µM | inhibition | 5% |
| CC1=C(C#N)C(c2ccc3c(c2)c(NC(=O)c2ccccc2C)nn3C)C(C#N)=C(C)N1 | cell-free assay | – | competition with immobilised ligand | 1 µM | remaining binding | 77% |
| Oc1cccc(-c2nc(N3CCOCC3)c3oc4ncccc4c3n2)c1 | enzyme activity | inhibitor | – | 10 µM | remaining activity | 100% |
| COc1cc2ncnc(Nc3ccc(F)c(Cl)c3)c2cc1OCCCN1CCOCC1 | cell-free assay | – | – | 0.5 µM | remaining signal | 96.3% |
| CC(C)(C)c1nc(-c2cccc(NS(=O)(=O)c3c(F)cccc3F)c2F)c(-c2ccnc(N)n2)s1 | enzyme activity | inhibitor | radiometric | 1 µM | remaining activity | 95% |
| CCN(CC)c1ccc(C2=NNC(=O)CC2C)cc1[N+](=O)[O-] (stereo not drawn) | enzyme activity | inhibitor | – | 10 µM | remaining activity | 100% |
